Measured values: ChEMBL document CHEMBL4406822, “Neuroactive Steroid N-Methyl-d-aspartate Receptor Positive Allosteric Modulators: Synthesis, SAR, and Pharmacological Activity” (J Med Chem, 2019)
Activity calls are given as the source filed them. The calls are words filed in the database; no cut-off is given here.

Columns and labels:
[1] = biological target: T1, Glutamate NMDA receptor; GRIN1/GRIN2A (Homo sapiens, UniProt Q05586+Q12879); test: Positive allosteric modulation of recombinant human GluN1/GluN2A receptor stably expressed in HEK293 cells assessed as increase in glycine/L-glutamate-induced channel current at -70 mV holding potential by IonWork […] method relative to control; assay type: cell-based
Procedure, shortened: (§1)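 Stable HEK293 lines expressing GluN1/GluN2A or GluN1/GluN2B, measured by automated whole-cell patch clamp (Ionworks Barracuda). Cells were held at -70 mV and stepped to -45 mV during agonist application (EC20 L-glutamate plus 50 µM glycine). The test article was first pre-applied alone for 5 min, then co-applied with agonist to record potentiation. Concentration-response percent potentiation gave EC50 and Emax.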

[2] = biological target: T1, Glutamate NMDA receptor; GRIN1/GRIN2A; test: Positive allosteric modulation of recombinant human GluN1/GluN2A receptor stably expressed in HEK293 cells assessed as increase in glycine/L-glutamate-induced channel current at -70 mV holding potential by IonWork […] method; assay type: cell-based; procedure, shortened: as §1
[3] = Stability in rat liver microsomes; assay type: ADME, Microsome; details: read-out: Stability
[4] = biological target: T2, Glutamate NMDA receptor; GRIN1/GRIN2B (Homo sapiens, UniProt Q05586+Q13224); test: Positive allosteric modulation of recombinant human GluN1/GluN2B receptor stably expressed in HEK293 cells assessed as increase in glycine/L-glutamate-induced channel current at -70 mV holding potential by IonWork […] method; assay type: cell-based; procedure, shortened: as §1
[5] = biological target: T2, Glutamate NMDA receptor; GRIN1/GRIN2B; test: Positive allosteric modulation of recombinant human GluN1/GluN2B receptor stably expressed in HEK293 cells assessed as increase in glycine/L-glutamate-induced channel current at -70 mV holding potential by IonWork whole cell patch clamp method relative to control
[6] = Stability in human liver microsomes; assay type: ADME, Microsome; details: read-out: Stability
[7] = Clearance in iv dosed rat; assay type: ADME, organism-based; details: in vivo
[8] = Ratio of drug level in Sprague-Dawley rat brain to plasma at 2.5 mg/kg, iv measured after 1 hr; assay type: ADME, organism-based; details: brain and plasma, read-out: BPR
[9] = Oral bioavailability in rat; assay type: ADME, organism-based; details: in vivo
[10] = Volume of distribution at steady state in rat; assay type: ADME; details: in vivo, read-out: Vdss
[11] = Half life in rat; assay type: ADME; details: in vivo
[12] = Ratio of drug level in Sprague-Dawley rat brain to plasma at 10 mg/kg, ip measured after 1 hr; assay type: ADME, organism-based; details: brain and plasma, read-out: BPR
[13] = biological target: T1, Glutamate NMDA receptor; GRIN1/GRIN2A; test: Potency index, ratio of 24(S)-hydroxycholesterol EC50 to test compound EC50 for positive allosteric modulation of recombinant human GluN1/GluN2A receptor stably expressed in HEK293 cells; assay type: cell-based
[14] = biological target: T2, Glutamate NMDA receptor; GRIN1/GRIN2B; test: Potency index, ratio of 24(S)-hydroxycholesterol EC50 to test compound EC50 for positive allosteric modulation of recombinant human GluN1/GluN2B receptor stably expressed in HEK293 cells; assay type: cell-based
Hippocampus [15] = test: Induction of synaptic plasticity in postnatal 60 to 90 day rat brain hippocampal slice assessed as change in theta burst stimulaiton-induced field potential potentiation at 1 uM treated 20 mins prior to theta burst stimulation by electrophysiological method; assay type: functional, tissue-based
Hippocampus [16] = test: Induction of synaptic plasticity in postnatal 120 to 150 day rat brain hippocampal slice assessed as stimulation of theta burst stimulaiton-induced field potential potentiation at 1 uM treated 20 mins prior to theta burst stimulation and measured after 60 mins by electrophysiological method; assay type: functional, tissue-based
Rattus norvegicus [17] = test: Improvement in social recognition in 20 to 21 months old Wistar Han rat model of aged-induced memory deficit assessed as reduction in time spent with familiar juvenile at 10 mg/kg, ip administered 4 hrs prior to training trial and measured after 30 mins; assay type: functional, organism-based
[18] = Drug uptake in 20 to 21 months old Wistar Han rat model of aged-induced memory deficit brain at 1 mg/kg, ip measured after 4 hrs; assay type: ADME, organism-based; details: read-out: Drug uptake
[19] = Drug uptake in 20 to 21 months old Wistar Han rat model of aged-induced memory deficit brain at 10 mg/kg, ip measured after 4 hrs; assay type: ADME, organism-based; details: read-out: Drug uptake
Rattus norvegicus [20] = test: Improvement in social recognition in 20 to 21 months old Wistar Han rat model of aged-induced memory deficit assessed as reduction in time spent with familiar juvenile at 3 mg/kg, ip administered 4 hrs prior to training trial and measured after 30 mins; assay type: functional, organism-based
Rattus norvegicus [21] = test: Improvement in social recognition in 20 to 21 months old Wistar Han rat model of aged-induced memory deficit assessed as reduction in time spent with familiar juvenile at 1 mg/kg, ip administered 4 hrs prior to training trial and measured after 30 mins; assay type: functional, organism-based
[22] = Drug uptake in 20 to 21 months old Wistar Han rat model of aged-induced memory deficit brain at 3 mg/kg, ip measured after 4 hrs; assay type: ADME, organism-based; details: read-out: Drug uptake

Row | SMILES | Emax [1] | EC50 [2] | microsomal CLint [3] | EC50 [4] | Emax [5] | microsomal CLint [6] | clearance [7] | bioavailability [9] | Vd [10] | half-life [11] | further results
1 | C[C@H](CC[C@H](O)C1CCC1)[C@H]1CC[C@H]2[C@@H]3CC=C4C[C@@](C)(O)CC[C@]4(C)[C@H]3CC[C@]12C | 300% | 120 nM | 31 µL/min/mg | 120 nM | 530% | < 10 µL/min/mg | – | – | – | – | –
2 | C[C@H](CC[C@@H](O)C(F)(F)F)[C@H]1CC[C@H]2[C@@H]3CC=C4C[C@@](C)(O)CC[C@]4(C)[C@H]3CC[C@]12C | 150% | 30 nM | 9 µL/min/mg | 310 nM | 230% | 3 µL/min/mg | 31.7 mL/min/kg | 70% | 2.8 L/kg | 1.9 h | Kp at 1 h [8]: 1
3 | CC(C)[C@@H](O)CC[C@@H](C)[C@H]1CC[C@H]2[C@@H]3CC=C4C[C@@](C)(O)CC[C@]4(C)[C@H]3CC[C@]12C | 200% | 33 nM | 28 µL/min/mg | 13 nM | 230% | < 10 µL/min/mg | 51.7 mL/min/kg | 15% | 3.7 L/kg | 1.6 h | Kp at 1 h [12]: 1.3; Ratio EC50 [13]: 4; Ratio EC50 [14]: > 10
4 | CC[C@@H](O)CC[C@@H](C)[C@H]1CC[C@H]2[C@@H]3CC=C4C[C@@](C)(O)CC[C@]4(C)[C@H]3CC[C@]12C | 220% | 420 nM | 25 µL/min/mg | 30 nM | 130% | < 10 µL/min/mg | – | – | – | – | –
5 | CC[C@H](O)CC[C@@H](C)[C@H]1CC[C@H]2[C@@H]3CC=C4C[C@@](C)(O)CC[C@]4(C)[C@H]3CC[C@]12C | 250% | 100 nM | 10 µL/min/mg | 84 nM | 160% | 15 µL/min/mg | – | – | – | – | –
6 | C[C@H](CC[C@@H](O)C1CC1)[C@H]1CC[C@H]2[C@@H]3CC=C4C[C@@](C)(O)CC[C@]4(C)[C@H]3CC[C@]12C | 220% | 77 nM | 20 µL/min/mg | 190 nM | 280% | 10 µL/min/mg | 68.3 mL/min/kg | – | 4.4 L/kg | 1.8 h | Kp at 1 h [12]: 3.2
7 | CC(C)[C@H](O)CC[C@@H](C)[C@H]1CC[C@H]2[C@@H]3CC=C4C[C@@](C)(O)CC[C@]4(C)[C@H]3CC[C@]12C | 200% | 120 nM | 11 µL/min/mg | 190 nM | 230% | < 10 µL/min/mg | 38.3 mL/min/kg | 25% | 3.1 L/kg | 2.2 h | Kp at 1 h [12]: 0.8
8 | CC(O)CC[C@@H](C)[C@H]1CC[C@H]2[C@@H]3CC=C4C[C@@H](O)CC[C@]4(C)[C@H]3CC[C@]12C (some centres undefined) | 150% | 320 nM | 17 µL/min/mg | 140 nM | 180% | 7 µL/min/mg | – | – | – | – | –
9 | C[C@H](CCC(C)(C)O)[C@H]1CC[C@H]2[C@@H]3CC=C4C[C@@H](O)CC[C@]4(C)[C@H]3CC[C@]12C | 110% | 180 nM | 30 µL/min/mg | 410 nM | 140% | 10 µL/min/mg | – | – | – | – | Activity (Hippocampus [15]): inactive; Activity (Hippocampus [16]): Active
10 | C[C@H](CCCC(C)(C)O)[C@H]1CC[C@H]2[C@@H]3CC=C4C[C@@H](O)CC[C@]4(C)[C@H]3CC[C@]12C | – | > 10000 nM | 31 µL/min/mg | > 10000 nM | 67% | 23 µL/min/mg | 41.7 mL/min/kg | 6% | 1.2 L/kg | 0.38 h | –
11 | C[C@H](CCC1(O)CC1)[C@H]1CC[C@H]2[C@@H]3CC=C4C[C@@H](O)CC[C@]4(C)[C@H]3CC[C@]12C | 280% | 900 nM | 35 µL/min/mg | 310 nM | 280% | 10 µL/min/mg | – | – | – | – | –
12 | C[C@H](CCC(C)(C)O)[C@H]1CC[C@H]2[C@@H]3CC=C4C[C@@](C)(O)CC[C@]4(C)[C@H]3CC[C@]12C | 220% | 480 nM | 35 µL/min/mg | 38 nM | 92% | 13 µL/min/mg | 18.3 mL/min/kg | 28% | 0.65 L/kg | – | Activity (Rattus norvegicus [17]): Active; concentration at 4 h [18]: 400 nM; concentration at 4 h [19]: 3700 nM; Kp at 1 h [8]: 0.6; Activity (Rattus norvegicus [20]): inactive; Activity (Rattus norvegicus [21]): Active; concentration at 4 h [22]: 900 nM; Activity (Hippocampus [16]): Active
13 | C[C@H](CC[C@@H](O)C1CCC1)[C@H]1CC[C@H]2[C@@H]3CC=C4C[C@@](C)(O)CC[C@]4(C)[C@H]3CC[C@]12C | 250% | 270 nM | 25 µL/min/mg | 270 nM | 410% | < 10 µL/min/mg | 88.3 mL/min/kg | 18% | 2.9 L/kg | 0.84 h | –
